# Compound activity from PubChem BioAssay.
# pCIP destab – p/CIP-EGFP fusion destabilizers, primary screen, fluorescence, F442A cells; 16 h; decrease of EGFP signal, % at 10 µM; 290,000 compounds, 0.01% hits; AID 1984, 2009;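 active = EGFP signal decrease of at least 30% at 10 µM or well 3 SD below plate mean, unless failing retest; inactive = the rest, including hits failing retest or dose response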
# H9c2 protect – cardioprotection against H2O2-induced cell death, primary screen, uHTS, H9c2 cells, ATPLite luminescence. 360,000 compounds, 0.63% hits. protection from H2O2 cell death, % at 20 µM. H9c2 cardiomyocytes, H2O2 injury protection, 2 h;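 active = compounds giving at least 50% protection of heart cells from peroxide-induced death in the single-dose screen, raw or plate-pattern-corrected value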;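 also: 0% = DMSO wells with peroxide and 100% = DMSO wells without peroxide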
# PP5 inh – PP5 phosphatase inhibitors, primary screen, biochemical, fluorescence; 320,000 compounds, 0.18% hits; purified PP5c, OMFP substrate fluorescence; Serine/threonine-protein phosphatase 5 (Homo sapiens), P53041; AID 1987, 2009; inhibition, % at 6.7 µM;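 active = inhibition above the campaign's mean inhibition across all tested compounds plus 3 SD, cut at about 9.5% in these data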;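 also: 0% = DMSO only and 100% = 100 µM cantharidin control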
# GASC-1 inh – inhibitors of GASC-1 histone demethylase, primary screen, biochemical, fluorescence, DELFIA europium; 330,000 compounds, 0.069% hits; AID 2099, 2009; GST-JMJD2C(1-420) H3K9me3 demethylation; inhibition, % at 2.35 µM;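 active = more than half of a compound's replicate wells show inhibition beyond 50%, single wells judged on their own value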;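 also: signal counts dimethyl H3K9 product captured on neutravidin plate; 0% = median of DMSO wells and 100% = 0.3 times that DMSO median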
# Fh CTSL1 inh – Fasciola hepatica cathepsin L1 inhibitors, primary screen, counter-screen for PFM18AAP inhibitor project, biochemical, QFRET, fluorogenic peptide substrate; recombinant F. hepatica cathepsin L1, Z-Leu-Arg-MCA fluorescence; inhibition, % at 5.96 µM; 300,000 compounds, 0.49% hits; AID 1906, 2009;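 active = inhibition above the mean of all tested compounds plus 3 SD, set per screening campaign, cut at about 17% in these data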;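 also: 0% = plate median of test compound wells and 100% = 1 µM Z-Phe-Ala-diazomethylketone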
# T cruzi repl – inhibitors of intracellular T. cruzi growth, primary screen, luminescence, NIH3T3 host cells | T. cruzi beta-gal in NIH3T3, 90 h | inhibition, % (test concentration not listed) | 300,000 compounds, 1.4% hits | AID 1885, 2009;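 active = mean inhibition across valid replicates above about 55%, limit read from the data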;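 also: signal also drops with host cell toxicity which is not excluded here; 0% = plate median of DMSO wells and 100% = zero luminescence signal; higher percent means less beta-gal luminescence so fewer parasites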
#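 System: NIH/3T3 fibroblasts plus reporter T. cruzi. Medium: DMEM plus 2% FBS. Probe or stimulus: 5000 reporter trypomastigotes per well. Compound: single 50 nL compound addition per well in DMSO. Incubation: co-culture of at least 90 h after 3 h attachment. Detection: GalScreen β-gal luminescence, detergent lysis, 60 min. Evaluation: parasite load inhibition, %.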
# * marks the source's active call; other numbers are inactive results; u = inconclusive; x = not tested or not shown. Sampled rows, rich in hits. Any-hit rate of the full collection: about 2.4%.
SMILES,pCIP destab,H9c2 protect,PP5 inh,GASC-1 inh,Fh CTSL1 inh,T cruzi repl
CCCCn1nc(NC(=O)c2cccs2)c2cc3ccccc3nc21,3,56*,8,5,0,35
Clc1cccc(CN2CCc3c([nH]c4ccccc34)C2)c1,-3,1,4,-3,-1,59*
O=C1CCC2(CCCCC2)N1,x,-2,x,x,x,x
CCSc1ncnc2c1sc1nc(-c3ccco3)c3c(c12)CC(C)(C)OC3,-4,x,1,-9,-3,7
Cc1cccc(Nc2nc(N)nc(CCl)n2)c1,-12,4,0,13,-1,68*
Cc1ccc(CNc2nc(-c3cccnc3)nc3ccccc23)cc1,-5,-3,3,10,0,u
COc1ccc2c(c1)CCC1=C2NC(=S)NC1c1ccc(N(C)C)cc1 (configuration not stated),4,-20,-1,0,-3,66*
O=C(NCCc1ccc(Cl)cc1Cl)C1=CC=CN2CCS(=O)(=O)N=C12,x,5,0,-5,x,x
COc1cc(NC(=O)c2ccc([N+](=O)[O-])o2)ccc1NC(=O)c1cccs1,8,-27,2,-5,5,86*
CCn1c(C(=O)NCc2cccnc2)cc2sc(Cl)cc21,-5,-1,4,-5,1,62*
CC(C)CCNC(=O)C(c1ccc(O)cc1)N(Cc1cccs1)C(=O)C1COc2ccccc2O1 (configuration not stated),-7,1,7,-10,0,64*
COc1ccc(NS(=O)(=O)c2cc(NC(=O)c3cc(=O)c4ccccc4o3)ccc2OC)cc1,-3,42,4,14,10,22
O=C(CNc1cccc(C(F)(F)F)c1)N/N=C/c1ccccc1C(=O)O,4,-2,1,-3,3,-26
COC(=O)c1ccc(NC(=O)CCN2C(=O)NC(C)(C)C2=O)cc1,x,2,2,2,x,x
CCN(C(=O)COC(=O)C1CC1C)c1c(N)n(Cc2ccccc2)c(=O)[nH]c1=O (configuration not stated),x,0,x,x,x,x
CCC(C)c1ccc(OCC(=O)Nc2ccc(CN3CCOCC3)cc2)cc1 (configuration not stated),-4,-9,x,9,x,-1
CC(C)Nc1nc(C#N)nc(NC(C)C)n1,-2,-3,3,3,57*,11
CCN1/C(=C/c2ccc3cc(C)ccc3[n+]2CC)Sc2ccc3sccc3c21,x,-29,-1,-4,2,60*
CN(C)CCCN(C(=O)c1ccco1)c1nc2cc3c(cc2s1)OCO3,-16,4,1,18,2,57*
C=CC[C@@H](CC(=O)NCCO)C(=O)NC[C@H](OC(=O)[C@@H](CC=C)Cc1ccc(F)cc1)c1ccccc1,x,70*,x,15,x,x
COC(=O)N/N=C/c1ccc([N+](=O)[O-])o1,-2,-4,1,8,0,55*
CCc1nc2ccc(C(=O)NCCOc3ccc(OC)cc3)cn2c1N(C)Cc1cccs1,x,19,x,x,x,x
